Assay outcomes (PubChem BioAssay)
Hits are enriched below; roughly 3.5% of the tested compounds scored in any of these assays.
STAT1 activator – STAT1 signaling activators, primary screen, cell-based, HTS, luciferase reporter. NIH 3T3 STAT1-luciferase reporter, IFN-gamma, luminescence; 100% = IFN-gamma alone, no compound. activation (% of control), % at 5.5 µM. 2.6% of 200,000 active. AID 932, 2007;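 active means activation above the screen-wide mean activation plus 3 SD, cut at about 130% in these data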;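 further: raw ratio to IFN-gamma control signal so 100% means no change and 0% no light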
FLuc inh counter – firefly luciferase enzyme inhibitors, primary screen, artefact control for luciferase-based inhibitor screens, biochemical, luminescence, ATPLite. 10 min. inhibition, % at 10 µM. 1.5% of 200,000 active. AID 1006, 2008;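 active means inhibition above about 50% when tested at 10 µM, limit read from the data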
Target sequence (P08659 whole entry, looked up): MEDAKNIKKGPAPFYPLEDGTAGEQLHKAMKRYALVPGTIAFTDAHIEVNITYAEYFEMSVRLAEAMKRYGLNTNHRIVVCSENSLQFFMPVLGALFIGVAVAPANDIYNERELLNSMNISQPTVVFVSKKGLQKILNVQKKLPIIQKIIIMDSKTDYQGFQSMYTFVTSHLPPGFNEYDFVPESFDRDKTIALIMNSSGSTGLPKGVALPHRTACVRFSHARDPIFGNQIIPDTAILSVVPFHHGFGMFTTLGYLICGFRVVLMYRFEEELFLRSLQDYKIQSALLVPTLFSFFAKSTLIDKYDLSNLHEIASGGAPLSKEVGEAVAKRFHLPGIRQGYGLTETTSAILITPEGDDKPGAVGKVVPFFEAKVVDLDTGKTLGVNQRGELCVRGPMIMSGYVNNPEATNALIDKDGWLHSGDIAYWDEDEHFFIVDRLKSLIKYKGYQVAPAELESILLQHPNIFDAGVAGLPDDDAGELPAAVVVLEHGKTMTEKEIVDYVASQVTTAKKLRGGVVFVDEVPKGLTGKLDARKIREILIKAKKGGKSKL
FLuc stim CS – FLuc activators, initial screening, artefact control for FLuc-dependent activation tests, biochemical, ATPlite luminescence | Luciferin 4-monooxygenase (Photinus pyralis), P08659 | ATPlite luciferase biochemical, 10 min; 0 = ATP-free wells, 1 = DMSO control | activation factor at 10 µM | 200,000 tested, under 10 active | AID 1027, 2008;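 active means luciferase activation factor, scaled between plate controls, of at least 2 with compound at 10 µM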
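Assay system: Luciferase/luciferin detection reagent, cell-free biochemical luciferase assay / Read-out: luciferase activation / Benchmarks: No-ATP low control, compound-free enzyme-plus-ATP high control / Medium: PBS buffer for ATP / Detection: luminescence measurement of luciferase light output / Schedule: 10 min at ambient temperature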
APP 5'UTR act – activators of APP 5'UTR luciferase reporter, primary screen, SH-SY5Y cells | SH-SY5Y APP 5'UTR luciferase reporter, luminescence; zero percent = DMSO vehicle wells | activation, % at 2 µM | 1% of 190,000 active;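 active means activation above a set limit, based on mean plus 3 SD of controls, cut at about 140% in these data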
NF-kB neuron act – activators of NF-kB expression in neurons, primary screen, cell-based, HTS | human neuronal cells, NF-kB reporter expression; active compounds read high | fold change at 12.5 µM | 1.6% of 190,000 active; in the data active means fold change above about 3.3
Pf gamet viab – late stage P. falciparum gametocyte viability inhibitors, primary screen, ATP luminescence, HTS; P. falciparum stage V gametocytes, 24 h; inhibition, % at 10.9 µM; 0.065% of 150,000 active; AID 743093, 2013;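 active means inhibition above the mean plus 3 SD of compounds within the control limits, set per campaign, cut at about 38% in these data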;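 further: 0% = DMSO wells and 100% = medium only without gametocytes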
The depositor's hits bear a star; . = no result given.

SMILES | STAT1 activator | FLuc inh counter | FLuc stim CS | APP 5'UTR act | NF-kB neuron act | Pf gamet viab
Cc1ccc(-n2nnc3c(SCC(=O)NCC4CCCO4)ncnc32)cc1 (centres undefined) | 105 | 55* | 0.4 | -8 | 1.2 | .
COc1ccc(C(=O)Nc2cc(Cl)ccc2OC(=O)c2ccc(OC)cc2)cc1 | 96 | -1 | 1 | 60 | 2.5 | .
O=[N+]([O-])c1ccc(C2=Nc3cc(Cl)ccc3OC2)cc1 | 122 | -7 | 1.1 | 21 | 1.3 | -8
O=C(Cc1ccccc1)NNC1=NS(=O)(=O)c2ccccc21 | 102 | 0 | 1 | -8 | 0.97 | -1
Cc1ccnc(NC(=S)NC(=O)c2ccco2)c1 | 130* | 61* | 0.4 | 149* | 4.7* | -19
O=c1c(Cl)c(Cl)cnn1Cc1nnc(-c2ccccc2Br)o1 | 94 | -1 | 1 | -94 | 0.19 | .
Cc1c(C(=O)Nc2ccccc2)csc1-c1ccccc1 | 137* | 82* | 0.2 | 189* | 5.2* | -19
O=C(O)COc1ccccc1/C=N/NC(=O)CN1CCN(Cc2ccc(Cl)cc2)CC1 | . | . | . | . | . | -3
CCOc1ccc(C(=O)Nc2cc(C)ccn2)cc1 | 30 | 97* | 0 | 186* | 3.7* | 22
C/C(=N\NS(=O)(=O)c1ccc(C)c([N+](=O)[O-])c1)c1cc2ccccc2o1 | 103 | -4 | 1 | . | 1 | 13
CCC1C(=O)CC(c2ccc([N+](=O)[O-])cc2)NC1c1ccc([N+](=O)[O-])cc1 (centres undefined) | 102 | -5 | 1 | -3 | 1 | .
CC(C)CNS(=O)(=O)c1ccc(OCC(=O)NCc2ccco2)cc1 | 104 | -1 | 1 | 8 | 1.4 | -19
Cc1ccc(NC(=O)C(=O)NCC2CCCO2)cc1C (centres undefined) | 142* | 9 | 0.9 | 115 | 2.7 | -13
N/C(=N\O)c1ccc(NC(=O)c2cccs2)cc1 | 130* | 28 | 0.7 | 51 | 2.3 | .
CCN(CC)c1ccc(NC(=O)/C=C\c2ccccc2Cl)cc1 | 122 | 38 | 0.6 | 15 | 1.6 | .
O=[N+]([O-])c1ccc2nc(-c3cccnc3)[nH]c2c1 | . | . | . | . | . | 12
NC(=O)c1c(NC(=O)c2ccco2)sc2c1CCC2 | 150* | 30 | 0.7 | 29 | 3.2 | .
CCOc1ccc(OCc2ccc(C(=O)OCc3ccccn3)o2)cc1 | 93 | 2 | 1 | 108 | 4.4* | .
COc1ccc2c(c1)Cc1sc(NC(=O)c3ccccc3)nc1-2 | 134* | 1 | 1 | 29 | 1.4 | .
Cc1ccc2nc(SCC(=O)N3CCCC3)[nH]c2c1 | 144* | 5 | 0.9 | 115 | 3.2 | .
CC(=O)c1cc(F)c(N2CCN(CCC#N)CC2)cc1C | 96 | -4 | 1 | 29 | 1.3 | .
CN(C)S(=O)(=O)N(CC(=O)N1CCN(c2ccccc2)CC1)c1ccccc1 | 97 | 0 | 1 | -12 | 1.1 | 7
Cn1c(=O)n(C)c2cc(NC(=O)c3ccccc3NS(C)(=O)=O)ccc21 | . | . | . | . | . | -17
COc1ccc2nc(Nc3ccccc3OC)sc2c1 | 108 | 87* | 0.1 | 202* | 7.9* | -8
Cc1cc2c(cc1C)C(c1cccc([N+](=O)[O-])c1)CC(=O)N2 (centres undefined) | 94 | -5 | 1.1 | 4 | 0.84 | 51*
SMILES | STAT1 activator | FLuc inh counter | FLuc stim CS | APP 5'UTR act | NF-kB neuron act | Pf gamet viab
CCc1cccc2c(C(=O)COC(=O)c3ccc(O)cc3)c[nH]c12 | 132* | -7 | 1.1 | 1 | 1.3 | -21
Clc1ccc(-c2csc(Nc3cccnc3)n2)cc1 | . | . | . | . | . | 9
Nn1c(COc2cccc(Br)c2)nnc1SCC(=O)N1CCc2ccccc2C1 | 104 | -9 | 1.1 | 4 | 1 | .
COc1ccc(NC(=O)C(Cc2ccccc2)n2cccc2)c(OC)c1 (centres undefined) | . | . | . | . | . | -2
O=C(COC(=O)/C=C/c1cccc(F)c1)Nc1ccccc1 | 100 | -8 | 1.1 | 0 | 0.93 | 8
CCc1cccc2c(C(=O)COC(=O)c3ccccc3)c[nH]c12 | 143* | 1 | 1 | 38 | 3.2 | 8
Cc1ccc2cc(/C=N/Nc3nc4ccccc4[nH]3)c(Cl)nc2c1 | 95 | 94* | 0.1 | 86 | 1.9 | 9
O=C(Nc1ccc(Cl)cn1)c1ccc([N+](=O)[O-])o1 | 102 | -5 | 1.1 | -47 | 5.9* | 7
COc1cc(OC)c(S(=O)(=O)Nc2ccccc2N2CCOCC2)cc1NC(C)=O | 96 | -4 | 1 | 15 | 1 | 3
O=C(O)CCn1c(-c2ccccc2)cc2ccccc21 | 99 | 22 | 0.8 | 17 | 0.99 | .
CCCc1nc(NCC2CCCO2)c2nnn(Cc3ccccc3)c2n1 (centres undefined) | 92 | -5 | 1.1 | -8 | 1.2 | .
C/C(=C\C(=O)c1ccc(C)o1)Nc1ccc2c(c1)OCO2 | 106 | 52* | 0.5 | 91 | 1.5 | .
Cc1c(Nc2cc(N3CCCCCC3)c3nonc3c2[N+](=O)[O-])c(=O)n(-c2ccccc2)n1C | 97 | -8 | 1.1 | -13 | 1.3 | 12
Cc1ccc(Cn2cccc(-c3nc4ccccc4s3)c2=O)cc1 | 140* | 5 | 1 | 31 | 2.6 | .
Cc1noc(/C=C/Nc2ccc(F)cc2F)c1[N+](=O)[O-] | 147* | 1 | 1 | 173* | 6.9* | -15
CCOc1ccc(N/C=C/C(=O)c2ccc(OC)cc2)c([N+](=O)[O-])c1 | 125 | 24 | 0.8 | 35 | 1.4 | .
O=c1c2c3c(sc2nc2n1CCCCC2)CCCC3 | 143* | 8 | 0.9 | 70 | 4.1* | -26
O=C(/C=C/c1cccs1)Nc1nncs1 | . | . | . | . | . | -3
Cc1ccccc1OCc1nc2c3c(ncn2n1)-c1ccccc1CC31CCCC1 | 100 | -2 | 1 | 1 | 1.2 | -2
O=C(NCC1CCCO1)C(=O)NCC(c1ccco1)N1CCN(c2ccccc2F)CC1 (centres undefined) | 96 | 2 | 1 | -6 | 1 | 4
COc1ccc(C(=O)/C=C/c2cccs2)c(OC(=O)c2cccc([N+](=O)[O-])c2)c1 | 112 | 1 | 1 | 21 | 6* | 2
COCCCn1cnc2oc3nc4ccccc4nc3c2c1=O | 141* | 12 | 0.9 | 166* | 2.3 | .
Cc1ccc(/C=N/c2sc3c(c2C(N)=O)CCCC3)o1 | 146* | 27 | 0.7 | 92 | 2 | 7
Cc1ccc(NCCC(=O)c2cccs2)cc1 | 150* | 10 | 0.9 | 22 | 0.88 | -28
CCCCCCNCC1OCc2ccccc2CO1 | 105 | -2 | 1 | -16 | 1 | -23
SMILES | STAT1 activator | FLuc inh counter | FLuc stim CS | APP 5'UTR act | NF-kB neuron act | Pf gamet viab
O=C(c1ccc(CSc2nc3ccncc3[nH]2)cc1)N1CCCCCC1 | . | . | . | . | . | -6
Cc1ccc(NC(=O)c2ccc(OC(=O)COc3ccc(Cl)c(C)c3)cc2)cc1 | 140* | 8 | 0.9 | 132 | 1.9 | -6
O=C(Nc1nc(-c2ccccn2)cs1)c1ccc2c(c1)OCCO2 | 131* | 79* | 0.2 | 110 | 2.7 | .
Cc1ccc(-c2nc(-c3cccnc3)no2)cc1 | 122 | 66* | 0.3 | 105 | 6.3* | .
CCOC(=O)c1c(C)oc2c(CC(=O)c3ccccc3)c(Cl)c(O)c(O)c12 | 102 | -7 | 1.1 | 22 | 0.92 | -9
CCc1ccc(NC(=O)c2onc(C)c2Cl)cc1 | 143* | 34 | 0.7 | 135* | 6* | .
N#C/C(=C/c1ccc(N2CCCCC2)o1)C(=O)Nc1ccc2ccccc2c1 | 113 | 29 | 0.7 | 18 | 1.1 | 14
